Most compounds without a hit are left out; they make up all but 3.4% or so of the library.
ANO1 activ: activates or potentiates the mouse TMEM16A chloride channel; B-score at 10 µM; HEK293 TMEM16A/YFP-H148Q/I152L, iodide quench fluorescence; stronger effect = lower value; Q8BHY3; AID 623877; hit rate 0.3% among 340,000;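 active means fluorescence-ratio B-score plate-corrected deviation score at least 3 library SD below zero, with starting fluorescence score within 5 deviations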;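 further: channel opened by trigger with iodide after compound preincubation; score built on the fluorescence ratio of max minus min over baseline; more negative score means more quench and so TMEM16A activation or potentiation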
Target sequence (Q8BHY3 whole entry, looked up): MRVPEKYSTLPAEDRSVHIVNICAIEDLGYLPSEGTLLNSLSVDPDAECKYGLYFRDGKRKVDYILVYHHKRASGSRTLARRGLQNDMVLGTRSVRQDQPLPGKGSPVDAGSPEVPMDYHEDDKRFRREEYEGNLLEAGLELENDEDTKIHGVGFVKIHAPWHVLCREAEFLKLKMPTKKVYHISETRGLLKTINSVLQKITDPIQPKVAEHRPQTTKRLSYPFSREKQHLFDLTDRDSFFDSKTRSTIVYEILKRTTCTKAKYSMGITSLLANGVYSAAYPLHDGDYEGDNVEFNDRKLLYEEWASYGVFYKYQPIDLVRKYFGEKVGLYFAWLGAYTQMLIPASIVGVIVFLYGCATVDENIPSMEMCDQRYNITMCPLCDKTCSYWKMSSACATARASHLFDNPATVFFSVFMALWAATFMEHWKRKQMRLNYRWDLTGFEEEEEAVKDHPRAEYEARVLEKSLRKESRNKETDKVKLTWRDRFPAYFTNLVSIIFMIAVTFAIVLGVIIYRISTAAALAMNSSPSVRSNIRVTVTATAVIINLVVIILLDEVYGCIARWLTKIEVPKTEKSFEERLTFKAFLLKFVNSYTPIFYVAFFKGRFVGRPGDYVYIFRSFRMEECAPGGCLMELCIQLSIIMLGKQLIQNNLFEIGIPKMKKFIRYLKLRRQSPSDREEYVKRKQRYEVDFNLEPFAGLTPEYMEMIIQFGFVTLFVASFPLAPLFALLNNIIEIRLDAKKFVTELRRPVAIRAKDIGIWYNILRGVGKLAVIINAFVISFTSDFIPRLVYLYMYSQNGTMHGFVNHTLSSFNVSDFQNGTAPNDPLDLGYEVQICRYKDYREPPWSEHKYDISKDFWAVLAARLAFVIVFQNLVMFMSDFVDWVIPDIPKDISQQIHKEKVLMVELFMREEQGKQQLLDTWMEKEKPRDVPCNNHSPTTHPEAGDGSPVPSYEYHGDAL
MC4R antagonist: human MC4R antagonism in cAMP assay. P32245. MC4R-expressing cells, MTII-stimulated cAMP, LANCE TR-FRET. inhibition, % at 6.5 µM. hit rate 0.48% among 360,000. AID 540295;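 active means inhibition above its plate's cutoff, the mean of tested wells on that plate plus 3 SD, cut at about 29% in these data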;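 further: 0% = Melanotan II alone and 100% = Melanotan II plus saturating MCL0020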
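Test system: U2OS cells stably expressing human melanocortin 4 receptor (MC4R); also added: Melanotan II challenge; compound: 6.5 µM single dose; timing: 30-min compound preincubation, 1-h Melanotan II challenge, 1-h detection, room temperature; signal: Eu-cAMP/anti-cAMP TR-FRET, emission 671 nm; repeats: one well per compound, no replicates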
MIN6 prolif: inducers of beta-cell replication in MIN6 cells; MIN6 cells proliferation, ATPlite luminescence, 48 h; cells starved in 0.2% serum; 100% = growth in 10% serum; proliferation, % at 10 µM; hit rate 0.29% among 330,000;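 active means compounds whose signal lies at least 3.5 SD above the mean of all wells on their plate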;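 further: 0% = DMSO-treated cells in low-serum medium and 100% = 10% serum control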
MC4R ag barr: human MC4R agonism via beta-arrestin | U2OS MC4R beta-arrestin complementation, luminescence; percent of melanotan II response, DMSO zero | activation, % at 8.9 µM | hit rate 0.98% among 360,000 | AID 540308;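 active means activation above a per-plate cutoff, the mean activation of sample wells on that plate plus 3 SD, cut at about 8% in these data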
TMEM16A inh: inhibitors of mouse TMEM16A calcium-activated chloride channel; Q8BHY3; HEK293 TMEM16A/YFP iodide influx fluorescence, ionomycin; normalized B-score (activity score, 25-100; higher = stronger inhibition) at 10 µM; hit rate 1.2% among 310,000; AID 588511;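 active means ratio plate-corrected score three or more library SD toward inhibition, starting fluorescence score within five deviations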;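 further: score derived from kinetic fluorescence span divided by baseline fluorescence per well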
HTR2A ag: mouse HTR2A agonism via beta-arrestin recruitment | P35363 | CHO-K1 mHTR2A beta-arrestin complementation, luminescence; percent of 30 µM serotonin response | activation, % at 7.6 µM | hit rate 0.66% among 360,000;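 active means activation above a run cutoff, the mean activation of all tested compounds plus 3 SD, cut at about 14% in these data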;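 further: 0% = plate median of compound wells and 100% = 30 µM serotonin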
TMEM16A reconf: TMEM16A (mouse) chloride channel inhibition, re-confirmation. hit rate 39% among 2,300. shares compounds with TMEM16A inh. AID 652189. inhibition, % at 10 µM. HEK293 TMEM16A/YFP-H148Q, iodide quench fluorescence; ionomycin added to raise cell calcium;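 active means mean duplicate percent inhibition, scaled so buffer wells are 0 and the reference blocker 100, over three buffer SD above buffer mean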
HEK293 Ca mobil: calcium mobilization counter-screen hit for TMEM16A inhibitor series. shares compounds with TMEM16A inh. hit rate 2% among 2,300. AID 652231. TMEM16A/YFP HEK293, Fluo4 calcium mobilization. calcium response (% of ionomycin), % at 10 µM;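 active means duplicate-averaged calcium signal over 20% of the ionomycin maximum, relative to buffer baseline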;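 further: each well's signal is peak minus trough fluorescence divided by its pre-addition baseline; 0% = buffer wells and 100% = ionomycin wells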
YFP-HEK293 quench: acts in parental YFP-HEK293 cells lacking TMEM16A, counter-screen | shares compounds with TMEM16A inh | iodide YFP quench, ionomycin | YFP ratio F(max-min)/F0 at 10 µM | 2,300 tested, under 10 active | AID 652233;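 active means yellow fluorescent protein signal ratio exceeding the buffer control mean by over 5 SD of those controls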;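 further: ratio is mean of duplicate wells from kinetic YFP trace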
ClC-1 rat inh: rat ClC-1 inhibition, TMEM16A specificity screen; shares compounds with TMEM16A inh; CHO ClC-1-YFP, iodide influx fluorescence quench; iodide control reads 0, buffer control 100; ratio percent, % at 10 µM; 2,300 tested, under 10 active;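 active means duplicate-mean ratio percent above the mean of iodide-only control wells, which defines zero, plus 5 of their SD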;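 further: higher percent means stronger block of ClC-1 iodide influx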
The depositor's hits bear a star; i = inactive; . = not tested or not shown.

SMILES	ANO1 activ	MC4R antagonist	MIN6 prolif	MC4R ag barr	TMEM16A inh	HTR2A ag	TMEM16A reconf	HEK293 Ca mobil	YFP-HEK293 quench	ClC-1 rat inh
C=CCNc1nc2cc(-c3cccc(Cl)c3)sc2c(=O)n1C	.	4.8	.	0.5	.	6.7	.	.	.	.
O=c1[nH]c(=O)n(-c2ccc(F)cc2)c2c1C(C(F)(F)F)(C(F)(F)F)N=C(c1ccc(F)cc1)N2	i	5.4	0.0	-1.1	25*	4.3	26.0%*	i	-0.947	-23.5
C#CCNC(=O)C[C@@H]1C[C@@]2(C(=O)OC)CCCCC=C2N(CCCCCCCC)C1=O	.	.	.	.	.	2.4	.	.	.	.
Nc1ccn(Cc2ccccc2)n1	i	-1.0	1.6	0.7	i	4.7	.	.	.	.
CC(=O)c1ccc(N2CCN(S(=O)(=O)c3ccc4c(c3)CC(C)N4C(C)=O)CC2)cc1 (centres undefined)	i	2.0	-6.6	-3.1	25*	-6.1	25.5%*	i	-1.1	-22.0
Cc1cccc(NC(=O)CCS(=O)(=O)c2ccc3nc(C)sc3c2)c1	.	15.3	.	-0.9	.	-3.3	.	.	.	.
Cc1ccccc1OCC(=O)Nc1cccc(C(=O)O)c1	i	0.3	.	-2.4	.	4.3	.	.	.	.
CNS(=O)(=O)c1cccc(C(=O)OCC(=O)/C=C2/N(C)c3ccccc3C2(C)C)c1	i	-0.2	-6.2	1.2	i	-2.8	21.0%*	i	-1.17	-6.0
CC(=O)c1cccc(NC(=O)c2ccc(CN3CCc4ccccc4C3)cc2)c1	i	0.3	-2.1	0.4	i	3.6	20.0%*	i	-0.958	-11.0
Cn1nc(C(=O)OCC(=O)Nc2ccccc2OC(F)F)c2ccccc2c1=O	i	1.6	-3.6	0.1	.	-0.2	.	.	.	.
COc1cc(C2c3cc4c(cc3C(OC3OC5COC(c6cccs6)OC5C(O)C3O)C3COC(=O)C23)OCO4)cc(OC)c1O (centres undefined)	i	-0.3	-8.0	-0.7	25*	3.5	i	i	-1.16	-9.5
Cc1ccc(C(=O)N2CCCC(C(=O)c3ccc(Oc4ccccc4)cc3)C2)cn1 (centres undefined)	i	17.2	-0.3	0.0	100*	2.1	29.0%*	i	-0.89	-10.5
CC(=O)/C(C#N)=C1\NC(=O)C(Cc2cc(Cl)ccc2Cl)S1 (centres undefined)	i	2.3	-0.8	-2.7	100*	4.1	45.5%*	i	-1.14	-11.5
CCN(C1CCCCC1)S(=O)(=O)c1ccc(OC)c(C)c1	i	-4.1	-1.7	-1.2	100*	0.8	i	i	-1.18	-4.5
O=C(c1ccc(COc2ccc3c(c2)CCC3)o1)N1CCN(c2ccccc2)CC1	i	2.8	-4.2	-1.5	100*	-7.3	i	i	-1.09	-3.0
CC(=O)Nc1cc(-c2cccc(NS(C)(=O)=O)c2)cn2c(-c3ccc(F)c(Cl)c3)cnc12	.	16.8	.	2.0	.	4.1	.	.	.	.
COc1ccccc1N1CCN(C(=O)c2sc3nc(-c4ccc(F)cc4)cn3c2C)CC1	i	17.1	-6.4	1.4	25*	2.0	i	i	-0.917	-7.0
C[C@H](CO)N1C[C@H](C)[C@@H](CN(C)C(=O)c2cnccn2)Oc2cc(C#CCC3CCCC3)ccc2S1(=O)=O	.	-5.0	.	-1.1	.	-4.2	.	.	.	.
Cc1cc(C)c(C#N)c(N2CCN(CCOc3ccc(Cl)cc3)CC2)n1	i	-5.0	-2.4	-0.3	25*	-4.0	i	i	-1.09	-11.5
O=C(Nc1ccccc1)N1CCn2c1nc1ccccc12	i	5.7	-1.7	-1.0	i	-2.1	.	.	.	.
CS(=O)(=O)N1CCC(C(=O)Nc2ccc(F)cc2)CC1	i	1.6	-1.7	-0.2	i	-11.2	.	.	.	.
CCCc1ccc(OCc2ccc(C(=O)N3CCCC3)o2)cc1	i	3.1	-2.9	4.7	100*	-4.3	61.5%*	i	-0.99	-19.0
COc1ccccc1C(C)NC(=O)Cc1ccc(S(=O)(=O)N2CCOCC2)s1 (centres undefined)	i	10.6	-0.4	-1.2	i	-5.2	.	.	.	.
CS(=O)(=O)Nc1cccc(-c2ccc3nncn3c2)c1	.	-14.4	.	-1.4	.	0.2	.	.	.	.
CCN(C(=O)CC(C)C)c1nnc(Cn2nnc3ccccc32)s1	i	2.5	-1.3	0.4	i	1.9	.	.	.	.
SMILES	ANO1 activ	MC4R antagonist	MIN6 prolif	MC4R ag barr	TMEM16A inh	HTR2A ag	TMEM16A reconf	HEK293 Ca mobil	YFP-HEK293 quench	ClC-1 rat inh
Cc1cccc(-c2nnc(NC(=O)c3ccc(N4C(=O)CCC4=O)cc3)s2)c1	i	4.8	1.8	0.4	i	-0.4	i	i	-0.864	-10.0
CCc1nc2ccc(C(=O)Nc3cccc(OCC(=O)N(C)C)c3)cn2c1N(C=O)Cc1ccc(OC)cc1	.	6.9	.	-0.3	.	-2.6	.	.	.	.
Cc1cccc[n+]1CC(=O)/C=C1\N(C)c2ccccc2C1(C)C	i	8.6	-6.4	-0.9	i	-4.6	.	.	.	.
CC1=CC(C)(C)N(S(=O)(=O)c2ccc(C)cc2)c2cc(C)ccc21	i	-21.9	-4.7	0.6	25*	-2.8	i	i	-1.21	-10.0
CC1CCCN(S(=O)(=O)c2ccc(C(=O)Nc3nnc(-c4ccccc4Cl)o3)cc2)C1 (centres undefined)	i	5.7	-3.7	-0.2	100*	-1.7	22.5%*	i	-0.852	-8.5
CCOC(=O)N1CCN(C(=O)C2CCN(C(=O)c3ccccc3C)CC2)CC1	i	11.3	.	-2.4	.	-2.2	.	.	.	.
CC(C)c1ccc(NC(=O)COC(=O)[C@@H]2CCCN2C(=O)c2cccs2)cc1	i	-0.1	-3.7	-0.4	.	-1.5	.	.	.	.
COc1cc(C2Oc3ccccc3C=C2[N+](=O)[O-])cc(OC)c1OC (centres undefined)	i	3.8	.	-1.7	.	5.1	.	.	.	.
